Assay [1] addresses Sodium-dependent dopamine transporter (Rattus norvegicus, UniProt P23977). As to the kind of experiment: Binding affinity was evaluated using [3H]WIN-35428 binding to dopamine transporter (DAT) in rat caudate-putamen. In kind it is tissue-based.
The target in a further assay is Sigma 2 receptor. Description: Binding affinity was evaluated using [3H]-DTG binding to sigma-2 receptor from rat liver. Put shortly:
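Rat liver membranes (male Sprague-Dawley), 160 μg protein, with 5 nM [3H]DTG plus 1 μM dextrallorphan to mask σ1 sites; 50 mM Tris-HCl pH 8.0, 120 min at 25 °C. Nonspecific binding with 10 μM haloperidol; filtration on poly(ethylenimine)-soaked glass fiber filters, scintillation counting.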

The target of assay [2] is Sodium-dependent dopamine transporter (Rattus norvegicus) (UniProt P23977). Description: Binding constant(Bmax) of [3H]WIN-35428 at saturation in rat caudate-putamen tissue pre-incubated in buffer at 10 uM (Dopamine transporter). In kind it is tissue-based. In a few lines: (§1)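 Rat caudate-putamen homogenate in Krebs-HEPES buffer pH 7.4, preincubated 1 h on ice with buffer alone, 100 nM or 10 μM ligand, then washed by two centrifugations. Twelve-point saturation with 0.1–25 nM [3H]WIN 35,428, 1 h on ice; filtration. Bmax and KD fitted by nonlinear least squares across replicate experiments, with standard errors; protein by modified Lowry.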
Sequence of Sodium-dependent dopamine transporter (Rattus norvegicus) (P23977 whole entry): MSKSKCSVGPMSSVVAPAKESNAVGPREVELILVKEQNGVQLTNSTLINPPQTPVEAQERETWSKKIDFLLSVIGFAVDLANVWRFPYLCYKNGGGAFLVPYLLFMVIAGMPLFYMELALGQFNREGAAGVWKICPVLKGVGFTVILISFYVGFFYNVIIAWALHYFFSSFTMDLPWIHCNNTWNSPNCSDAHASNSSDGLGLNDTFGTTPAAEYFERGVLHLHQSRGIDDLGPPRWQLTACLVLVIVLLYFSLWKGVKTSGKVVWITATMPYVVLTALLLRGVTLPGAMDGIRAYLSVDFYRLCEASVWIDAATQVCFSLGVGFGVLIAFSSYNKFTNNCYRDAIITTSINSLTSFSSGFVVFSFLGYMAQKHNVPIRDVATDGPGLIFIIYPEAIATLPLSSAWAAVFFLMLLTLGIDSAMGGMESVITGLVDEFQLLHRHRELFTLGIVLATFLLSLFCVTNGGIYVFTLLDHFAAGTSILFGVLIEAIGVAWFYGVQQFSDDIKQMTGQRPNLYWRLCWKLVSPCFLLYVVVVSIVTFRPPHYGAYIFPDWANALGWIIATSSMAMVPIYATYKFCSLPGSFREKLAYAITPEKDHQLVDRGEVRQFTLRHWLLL

Assay [3] has the same target. As to the kind of experiment: Binding constant(Bmax) of [3H]WIN-35428 at saturation in rat caudate-putamen tissue preincubated in buffer at 100 nM (Dopamine transporter). In kind it is tissue-based. Put shortly:
as §1

The target is the same in assay [4]. As to the kind of experiment: Binding constant(Bmax) of [3H]WIN-35428 at saturation in rat caudate-putamen tissue pre-incubated in buffer (Dopamine transporter). In kind it is tissue-based. In a few lines: as §1

Sequence of Sodium-dependent dopamine transporter (P23977 whole entry): as above

One may read the IC50 as the concentration needed to halve the response being measured. Low values mean greater potency, high ones weaker potency. Consider `C[C@H]1CN(CCCn2c3ccccc3c3ccccc32)C[C@H](C)N1C`, for which the results for the IC50 (in assay [1]; on Sigma 2 receptor) were 244 nM and 294 nM, respectively.
In turn, `CC1CN(CCCn2c3ccccc3c3cc(N=C=S)ccc32)CC(C)N1C` (stereo not drawn) came in with an IC50 in assay [1] of 1330 nM.
On to `CC1CN(CCCn2c3ccccc3c3ccccc32)CC(C)N1CCCN=C=S` (stereo not drawn), for which the half-maximal inhibitory concentration (IC50) is 523 nM in assay [1] and 877 nM on Sigma 2 receptor.
As for `CC1CN(CCCn2c3ccccc3c3ccccc32)CC(C)N1CCN=C=S` (stereo not drawn), the half-maximal inhibitory concentration (IC50) in assay [1] was determined as 1250 nM; on Sigma 2 receptor it was 1440 nM.
Consider `CC1CN(CCCn2c3ccccc3c3ccccc32)CC(C)N1CCCCCCN=C=S` (stereo not drawn), for which the Bmax (fM (mg of protein)-1) in assay [2] is 6.65; in assay [3] it was 167; in assay [4] it was 537. In addition, the IC50 at Sigma 2 receptor came to 211 nM.
Take `C[C@@H]1CN(CCCn2c3ccccc3c3ccccc32)C[C@H](C)N1` [RIMCAZOLE]: the values for the IC50 (in assay [1]; on Sigma 2 receptor) were 57.6 nM and 386 nM, respectively.

For the origin of these results see ChEMBL document CHEMBL1130315 (J Med Chem, 1997).
